Data published in ChEMBL document CHEMBL2146445, “Discovery of BIIB042, a Potent, Selective, and Orally Bioavailable γ-Secretase Modulator” (ACS Med Chem Lett, 2011).
Calls of active or inactive are those of the source. The rule behind the calls is not given here.

Experiments:
[1] = Modulation of gamma-secretase in CHO cells overexpressing APP V717 mutant assessed as reduction in amyloid beta42 level after 17 hrs by ELISA; assay type: cell-based; details: Cricetulus griseus
How it was run: (§1)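 CHO cells overexpressing APP V717F; Aβ42, Aβ40 and Aβ38 quantified together in each well by multiplex Aβ ELISA. EC50 is the mean of at least two determinations.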

CHO [2] = test: Modulation of gamma-secretase in CHO cells overexpressing APP V717 mutant assessed as increase in amyloid beta38 level after 17 hrs by ELISA; assay type: cell-based; details: Cricetulus griseus; how it was run: as §1
CHO [3] = test: Modulation of gamma-secretase in CHO cells overexpressing APP V717 mutant assessed as effect on amyloid beta40 level after 17 hrs by ELISA; assay type: cell-based; details: Cricetulus griseus; how it was run: as §1
Mus musculus [4] = test: Antialzheimer activity in CF1 mouse assessed as reduction in amyloid beta42 level in brain at 50 mg/kg, po after 4 hrs by ELISA; assay type: functional; set-up: scale not given: the % may be the effect or the level left
How it was run: (§2)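 Wild-type CF-1 mice received a single oral dose as a solution in ethanol:propylene glycol:10% solutol (1:1:8). Animals were sacrificed 4 h after dosing. Brain and plasma were collected for drug concentration and Aβ levels. Aβ change was expressed relative to vehicle-treated controls.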

[5] = Drug uptake in CF1 mouse brain at 50 mg/kg, po after 4 hrs; assay type: ADME, organism-based; set-up: dose 50 mg/kg, route oral; details: read-out: Drug uptake; how it was run: as §2
[6] = Plasma concentration in CF1 mouse at 50 mg/kg, po after 4 hrs; assay type: ADME, organism-based; set-up: dose 50 mg/kg, route oral
How it was run: (§3)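 Wild-type (CF-1) mice given compound orally as a solution in ethanol:propylene glycol:10% solutol (1:1:8). Animals sacrificed 4 h post-dose; brain and plasma collected for drug exposure and Aβ levels.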

Mus musculus [7] = test: Antialzheimer activity in CF1 mouse assessed as reduction in amyloid beta42 level in brain at 30 mg/kg, po after 4 hrs by ELISA; assay type: functional; set-up: scale not given: the % may be the effect or the level left; how it was run: as §2
[8] = Drug uptake in CF1 mouse brain at 30 mg/kg, po after 4 hrs; assay type: ADME, organism-based; set-up: dose 30 mg/kg, route oral; details: read-out: Drug uptake; how it was run: as §2
[9] = Plasma concentration in CF1 mouse at 30 mg/kg, po after 4 hrs; assay type: ADME, organism-based; set-up: dose 30 mg/kg, route oral; how it was run: as §3
[10] = Modulation of gamma-secretase

Structure (SMILES)	EC50 [1] [nM]	Activity (CHO [2])	Activity (CHO [3])	Activity (Mus musculus [4])	concentration at 4 h [5] [µM]	concentration at 4 h [6] [µM]	Activity (Mus musculus [7])	concentration at 4 h [8] [µM]	concentration at 4 h [9] [µM]	EC50 [10] [nM]
O=C(O)Cc1ccc(C(c2ccc(F)cc2)N2CCC(C(F)(F)F)CC2)c(-c2ccc(C(F)(F)F)cc2)c1 (configuration not stated)	1100	Active	inactive	20%	7.4	26				
CC(C)(C)CC(C(=O)O)c1ccc(C(c2ccc(F)cc2)N2CCCCC2)c(-c2ccc(C(F)(F)F)cc2)c1 (configuration not stated)	40	Active	inactive							
CC(C(=O)O)c1ccc(C(c2ccc(F)cc2)N2CCCC(C)(C)C2)c(-c2ccc(C(F)(F)F)cc2)c1 (configuration not stated)	170	Active	inactive				25%	2.5	5.3	
CC(C(=O)O)c1ccc(C(c2ccc(F)cc2)N2CCCC2)c(-c2ccc(C(F)(F)F)cc2)c1 (configuration not stated)	2300	Active	inactive							
CC1CCN(C(c2ccc(F)cc2)c2ccc(CC(=O)O)cc2-c2ccc(C(F)(F)F)cc2)CC1 (configuration not stated)	2900	Active	inactive							
CC1CCN(C(c2ccc(F)cn2)c2ccc(C(C)C(=O)O)cc2-c2ccc(C(F)(F)F)cc2)CC1 (configuration not stated)	3700	Active	inactive							
CC(C(=O)O)c1ccc(C(c2ccc(F)cc2)N2CCN(C)CC2)c(-c2ccc(C(F)(F)F)cc2)c1 (configuration not stated)	> 10000	Active	inactive							
CC1CCN(C(c2ccc(F)cc2)c2ccc(C(C)C(=O)O)cc2-c2ccc(C(F)(F)F)cc2)CC1 (racemic)	390	Active	inactive				45%	18.4	27.2	
CC1CCN(C(c2ccc(F)cc2)c2ccc(C(C)C(=O)O)cc2-c2cnc(C(C)(C)C)nc2)CC1 (configuration not stated)	4500	Active	inactive							
CC1CCN(C(c2ccc(F)c(F)c2)c2ccc(C(C)C(=O)O)cc2-c2ccc(C(F)(F)F)cc2)CC1 (configuration not stated)	250	Active	inactive				40%	12	20.8	
CC(C(=O)O)c1ccc(C(c2ccc(F)cc2)N2CC3CCCC3C2)c(-c2ccc(C(F)(F)F)cc2)c1 (configuration not stated)	620	Active	inactive				30%	12.1	16.3	
CCCC(C(=O)O)c1ccc(C(c2ccc(F)cc2)N2CCC(C)CC2)c(-c2ccc(C(F)(F)F)cc2)c1 (configuration not stated)	250	Active	inactive							
CC(C(=O)O)c1ccc(C(c2ccc(F)cc2)N2CCC(F)CC2)c(-c2ccc(C(F)(F)F)cc2)c1 (configuration not stated)	2000	Active	inactive							
CC1CCN(C(c2ccc(C(F)(F)F)nc2)c2ccc(C(C)C(=O)O)cc2-c2ccc(C(F)(F)F)cc2)CC1 (configuration not stated)	580	Active	inactive				23%	10.9	25.2	
CC1CCN(C(c2ccc(C(F)(F)F)cc2)c2ccc(C(C)C(=O)O)cc2-c2ccc(C(F)(F)F)cc2)CC1 (configuration not stated)	180	Active	inactive				inactive	14	20.5	
CC1CCN(C(c2ccc(F)cc2)c2ccc(C(CC3CC3)C(=O)O)cc2-c2ccc(C(F)(F)F)cc2)CC1 (configuration not stated)	110	Active	inactive				40%	11.8	29.6	
O=C(O)Cc1ccc(C(c2ccc(F)cc2)N2CCC(C(F)(F)F)CC2)c(-c2ccc(F)cc2)c1 (configuration not stated)	2300	Active	inactive							
CC1CCN(C(c2ccc(F)cc2)c2ccc(C(C(=O)O)C(C)C)cc2-c2ccc(C(F)(F)F)cc2)CC1 (configuration not stated)	120	Active	inactive							
CC(C(=O)O)c1ccc(C(c2ccc(F)cc2)N2CCC(C)(C)CC2)c(-c2ccc(C(F)(F)F)cc2)c1 (configuration not stated)	300	Active	inactive				30%	25.3	27.2	
CC(C)(C)c1ccc(-c2cc(CC(=O)O)ccc2C(c2ccc(F)cc2)N2CCC(C(F)(F)F)CC2)cc1 (configuration not stated)	560	Active	inactive	inactive	1	6.3				
CC(C(=O)O)c1ccc(C(c2ccc(F)cc2)N2CC3CCC(C3)C2)c(-c2ccc(C(F)(F)F)cc2)c1 (configuration not stated)	390	Active	inactive				25%	3.1	10.7	
CC(C)CCN(Cc1ccc(CC(=O)O)cc1-c1ccc(C(F)(F)F)cc1)c1ccc(C(F)(F)F)cc1	1000				0.6					
CCC(C(=O)O)c1ccc(C(c2ccc(F)cc2)N2CCC(C)CC2)c(-c2ccc(C(F)(F)F)cc2)c1 (configuration not stated)	330	Active	inactive				40%	13	20.4	
CC(C(=O)O)c1ccc(C(c2ccc(F)cc2)N2CCC(C(F)(F)F)CC2)c(-c2ccc(C(F)(F)F)cc2)c1 (configuration not stated)	180	Active	inactive				40%	14.4	21.7	
CC(C(=O)O)c1ccc(C(c2ccc(F)cc2)N2CCCCC2)c(-c2ccc(C(F)(F)F)cc2)c1 (configuration not stated)	1400	Active	inactive							
CC1CCN(C(c2ccc(F)cc2)c2ccc(C3(C(=O)O)CC3)cc2-c2ccc(C(F)(F)F)cc2)CC1 (configuration not stated)	2200	Active	inactive							
CC(C(=O)O)c1ccc(C(c2ccc(F)cc2)N2CCC3(CC2)CC3)c(-c2ccc(C(F)(F)F)cc2)c1 (configuration not stated)	400	Active	inactive							
CC1CCN(C(c2ccc(Cl)cc2)c2ccc(C(C)C(=O)O)cc2-c2ccc(C(F)(F)F)cc2)CC1 (configuration not stated)	420	Active	inactive				25%	19.4	27.1	
C[C@@H](C(=O)O)c1ccc(-c2ccccc2)c(F)c1 [TARENFLURBIL]										300000
CC(C)CC(C(=O)O)c1ccc(C(c2ccc(F)cc2)N2CCCCC2)c(-c2ccc(C(F)(F)F)cc2)c1 (configuration not stated)	120	Active	inactive	30%	5.7	32.2				
